From ChEMBL document CHEMBL1165943, “Design and synthesis of new anticancer pyrimidines with multiple-kinase inhibitory effect” (Bioorg Med Chem, 2010)

Key:
U-251 = assay: Cytotoxicity against human U251 cells assessed as cell growth at 1 uM after 48 hrs by sulforhodamine B assay; assay type: functional; settings: U-251, 48 h, read-out: Activity
SN12C [1] = assay: Cytotoxicity against human SN12C cells assessed as cell growth at 0.01 uM after 48 hrs by sulforhodamine B assay; assay type: functional; settings: read-out: Activity
DU-145 = assay: Cytotoxicity against human DU145 cells assessed as cell growth at 10 uM after 48 hrs by sulforhodamine B assay; assay type: functional; settings: DU-145, 48 h, read-out: Activity
SN12C [2] = assay: Cytotoxicity against human SN12C cells assessed as cell growth at 0.001 uM after 48 hrs by sulforhodamine B assay; assay type: functional; settings: read-out: Activity
M14 = assay: Cytotoxicity against human M14 cells assessed as cell growth at 100 nM after 48 hrs by sulforhodamine B assay; assay type: functional; settings: M14, 48 h, read-out: Activity
UO-31 [3] = assay: Growth inhibition of human UO31 cells after 48 hrs by sulforhodamine B assay; assay type: functional, cell-based; settings: UO-31, 48 h
Summary of the method: (§1)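 Cells grown in RPMI 1640 with 5% FBS and 2 mM L-glutamine, seeded at 5,000–40,000 cells/well according to doubling time. After 24 h, time-zero plates are TCA-fixed. Five concentrations (10-fold or ½log dilutions, DMSO stocks) are applied for 48 h at 37 °C, 5% CO₂. Cells are TCA-fixed, SRB-stained and read at 515 nm. IC₅₀ is taken from [(Ti−Tz)/(C−Tz)]×100 = 50.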

MDA-MB-231 [4] = assay: Growth inhibition of human MDA-MB-231 cells after 48 hrs by sulforhodamine B assay; assay type: functional, cell-based; settings: MDA-MB-231, 48 h; summary of the method: as §1
MDA-MB-435 = assay: Cytotoxicity against human MDA-MB-435 cells assessed as cell growth at 0.01 uM after 48 hrs by sulforhodamine B assay; assay type: functional; settings: MDA-MB-435, 48 h, read-out: Activity
SK-MEL-5 = assay: Cytotoxicity against human SK-MEL-5 cells assessed as cell growth at 10 uM after 48 hrs by sulforhodamine B assay; assay type: functional; settings: SK-MEL-5, 48 h, read-out: Activity
MDA-MB-231 [5] = assay: Cytotoxicity against human MDA-MB-231 cells assessed as cell growth at 0.001 uM after 48 hrs by sulforhodamine B assay; assay type: functional; settings: MDA-MB-231, 48 h, read-out: Activity
IGROV-1 = assay: Cytotoxicity against human IGROV1 cells assessed as cell growth at 100 nM after 48 hrs by sulforhodamine B assay; assay type: functional; settings: IGROV-1, 48 h, read-out: Activity
OVCAR-5 [6] = assay: Cytotoxicity against human OVCAR5 cells assessed as cell growth at 0.01 uM after 48 hrs by sulforhodamine B assay; assay type: functional; settings: OVCAR-5, 48 h, read-out: Activity
NCI-H23 = assay: Cytotoxicity against human NCI-H23 cells assessed as cell growth at 0.001 uM after 48 hrs by sulforhodamine B assay; assay type: functional; settings: NCI-H23, 48 h, read-out: Activity
HOP-62 [7] = assay: Growth inhibition of human HOP62 cells after 48 hrs by sulforhodamine B assay; assay type: functional, cell-based; settings: HOP-62, 48 h; summary of the method: as §1
SW-620 = assay: Growth inhibition of human SW620 cells after 48 hrs by sulforhodamine B assay; assay type: functional, cell-based; settings: SW-620, 48 h; summary of the method: as §1
SF-295 = assay: Cytotoxicity against human SF295 cells assessed as cell growth at 0.01 uM after 48 hrs by sulforhodamine B assay; assay type: functional; settings: SF-295, 48 h, read-out: Activity
SNB-75 = assay: Cytotoxicity against human SNB75 cells assessed as cell growth at 100 nM after 48 hrs by sulforhodamine B assay; assay type: functional; settings: SNB-75, 48 h, read-out: Activity
SF-539 [8] = assay: Growth inhibition of human SF539 cells after 48 hrs by sulforhodamine B assay; assay type: functional, cell-based; summary of the method: as §1
UACC-257 [9] = assay: Cytotoxicity against human UACC257 cells assessed as cell growth at 100 nM after 48 hrs by sulforhodamine B assay; assay type: functional; settings: UACC-257, 48 h, read-out: Activity
SF-539 [10] = assay: Cytotoxicity against human SF539 cells assessed as cell growth at 100 nM after 48 hrs by sulforhodamine B assay; assay type: functional; settings: SF-539, 48 h, read-out: Activity
EKVX = assay: Cytotoxicity against human EKVX cells assessed as cell growth at 0.01 uM after 48 hrs by sulforhodamine B assay; assay type: functional; settings: read-out: Activity
SK-MEL-2 = assay: Growth inhibition of human SK-MEL-2 cells after 48 hrs by sulforhodamine B assay; assay type: functional, cell-based; settings: SK-MEL-2, 48 h; summary of the method: as §1
UACC-257 [11] = assay: Cytotoxicity against human UACC257 cells assessed as cell growth at 10 uM after 48 hrs by sulforhodamine B assay; assay type: functional; settings: UACC-257, 48 h, read-out: Activity
KM12 = assay: Cytotoxicity against human KM12 cells assessed as cell growth at 100 nM after 48 hrs by sulforhodamine B assay; assay type: functional; settings: KM12, 48 h, read-out: Activity
OVCAR-5 [12] = assay: Cytotoxicity against human OVCAR5 cells assessed as cell growth at 10 uM after 48 hrs by sulforhodamine B assay; assay type: functional; settings: OVCAR-5, 48 h, read-out: Activity
UO-31 [13] = assay: Cytotoxicity against human UO31 cells assessed as cell growth at 0.001 uM after 48 hrs by sulforhodamine B assay; assay type: functional; settings: UO-31, 48 h, read-out: Activity
SF-268 = assay: Cytotoxicity against human SF268 cells assessed as cell growth at 0.001 uM after 48 hrs by sulforhodamine B assay; assay type: functional; settings: SF-268, 48 h, read-out: Activity
BT-549 = assay: Cytotoxicity against human BT549 cells assessed as cell growth at 0.01 uM after 48 hrs by sulforhodamine B assay; assay type: functional; settings: BT-549, 48 h, read-out: Activity
Summary of the method: (§2)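 Cells grown in RPMI 1640 with 5% FBS and 2 mM L-glutamine, seeded at 5,000–40,000 cells/well by doubling time. Time-zero plates TCA-fixed after 24 h. Five concentrations (10-fold or half-log dilutions from DMSO stock) added; 48 h at 37 °C, 5% CO2. Cold TCA fixation (final 10%, 60 min, 4 °C), 0.4% SRB stain, dye solubilized in 10 mM trizma base, A515.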

HOP-62 [14] = assay: Cytotoxicity against human HOP62 cells assessed as cell growth at 0.01 uM after 48 hrs by sulforhodamine B assay; assay type: functional; settings: HOP-62, 48 h, read-out: Activity
SF-539 [15] = assay: Cytotoxicity against human SF539 cells assessed as cell growth at 10 uM after 48 hrs by sulforhodamine B assay; assay type: functional; settings: SF-539, 48 h, read-out: Activity
786-0 = assay: Cytotoxicity against human 786-0 cells assessed as cell growth at 10 uM after 48 hrs by sulforhodamine B assay; assay type: functional; settings: 786-0, 48 h, read-out: Activity; summary of the method: as §2
[16] = read-out: LC50 (the source's name)

CC(=O)c1ccccc1-c1ccc(-c2ccnc(NC(=O)Nc3cc(N4CCOCC4)cc(C(F)(F)F)c3)n2)cn1
growth at 1 µM (U-251): 63%
growth at 0.01 µM (SN12C [1]): 88%
growth at 10 µM (DU-145): 59%
growth at 0.001 µM (SN12C [2]): 93%
growth at 0.1 µM (M14): 77%
GI50 (UO-31 [3]): > 5.46 µM
IC50 (UO-31 [3]): > 100 µM
TGI (UO-31 [3]): > 100 µM
CC50 (UO-31 [3]; [16]): > 100 µM
IC50 (MDA-MB-231 [4]): 3.1 µM
LC50 (MDA-MB-231 [4]): > 100 µM
TGI (MDA-MB-231 [4]): > 100 µM
growth at 0.01 µM (MDA-MB-435): 95%
growth at 10 µM (SK-MEL-5): 68%
growth at 0.001 µM (MDA-MB-231 [5]): 101%
growth at 0.1 µM (IGROV-1): 87%
growth at 0.01 µM (OVCAR-5 [6]): 100%
growth at 0.001 µM (NCI-H23): 98%
GI50 (HOP-62 [7]): > 100 µM
IC50 (HOP-62 [7]): 4.29 µM
TGI (HOP-62 [7]): > 100 µM
CC50 (HOP-62 [7]; [16]): > 100 µM
GI50 (SW-620): > 100 µM
IC50 (SW-620): > 100 µM
TGI (SW-620): > 100 µM
CC50 (SW-620; [16]): > 100 µM
growth at 0.01 µM (SF-295): 90%
growth at 0.1 µM (SNB-75): 89%
TGI (SF-539 [8]; Homo sapiens, SF-539, 48 h): > 100 µM
CC50 (SF-539 [8]; Homo sapiens, SF-539, 48 h, read-out: LC50 (the source's name)): > 100 µM
IC50 (SF-539 [8]; sf-539): Not Active
growth at 0.1 µM (UACC-257 [9]): 83%
growth at 0.1 µM (SF-539 [10]): 88%
growth at 0.01 µM (EKVX): 94%
GI50 (SK-MEL-2): > 100 µM
IC50 (SK-MEL-2): 15.9 µM
TGI (SK-MEL-2): 75.5 µM
CC50 (SK-MEL-2; [16]): > 100 µM
growth at 10 µM (UACC-257 [11]): 92%
growth at 0.1 µM (KM12): 89%
growth at 10 µM (OVCAR-5 [12]): 118%
growth at 0.001 µM (UO-31 [13]): 85%
growth at 0.001 µM (SF-268): 103%
growth at 0.01 µM (BT-549): 91%
growth at 0.01 µM (HOP-62 [14]): 100%
growth at 10 µM (SF-539 [15]): 56%
growth at 10 µM (786-0): 10%
